Most compounds without a hit are left out; they make up all but 2.5% or so of the library.
Rin1 Abl inh = human Rin1-Abl interaction inhibition. inhibition, % at 7.35 µM. P00519+Q13671. TR-FRET Rin1/Abl binding, biochemical. actives 0.4% (n = 360,000); in the data active = inhibition above about 5%, passing the limit was not always enough
UHRF1 MBD2 ctr = UHRF1 methyl-DNA binding inhibition; Q96T88; UHRF1 binding to methylated oligo, TR-FRET; inhibition, % at 4.4 µM; actives 0.75% (n = 370,000); in the data active = inhibition above about 21%;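 note: UHRF1 SRA domain binding a hemimethylated CpG hairpin DNA probe; 0% = median of test compound wells and 100% = reference inhibitor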
Arrestin-AP2 inh = inhibitors of human beta-arrestin and AP2 interaction | FITC-arrestin peptide / GST-AP2 beads, flow cytometry; AP2 beta2 appendage carries R879A mutation | inhibition, % at 10 µM | actives 0.31% (n = 340,000) | AID 504490;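 active = inhibition above a set limit, near 3 SD of compounds lacking own fluorescence, cut at about 54% in these data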;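 note: plate controls were DMSO wells for no effect and 5 µM unlabelled arrestin peptide for full effect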
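System: GST-AP2 R879A bound to glutathione beads, E. coli-expressed. Also added: 50 nM FITC-arrestin peptide. Schedule: compound with beads 12 min RT, then probe 1 h RT. Signal: bead flow cytometry, FITC channel. Read-out basis: percent response.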
B2AR ag = agonists of human beta-2 adrenergic receptor inducing internalization; P07550; Am2.2-beta2AR cells, FAP receptor internalization, flow cytometry; response, % (no concentration beside the values); actives 0.43% (n = 340,000); AID 504454;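 active = response above a set limit, near 3 SD of response in nonfluorescent compounds, cut at about 42% in these data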
ABHD5 PLIN5 PPI = ABHD5-PLIN5 protein interaction inhibition. Q00G26+Q8WTS1. Split G. princeps luciferase complementation, luminescence, 4 h. inhibition, % at 4 µM. actives 0.78% (n = 360,000);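 active = inhibition above the mean inhibition across every tested compound plus 3 SD, cut at about 22% in these data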;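 note: 0% = DMSO only wells and the 100% control is not disclosed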
MBD2 inh = inhibitors of human MBD2 binding to methylated oligonucleotide; Q9UBB5; TR-FRET; inhibition, % at 4.4 µM; actives 0.31% (n = 370,000); in the data active = inhibition above about 13%
Target sequence (Q9UBB5 whole entry, looked up): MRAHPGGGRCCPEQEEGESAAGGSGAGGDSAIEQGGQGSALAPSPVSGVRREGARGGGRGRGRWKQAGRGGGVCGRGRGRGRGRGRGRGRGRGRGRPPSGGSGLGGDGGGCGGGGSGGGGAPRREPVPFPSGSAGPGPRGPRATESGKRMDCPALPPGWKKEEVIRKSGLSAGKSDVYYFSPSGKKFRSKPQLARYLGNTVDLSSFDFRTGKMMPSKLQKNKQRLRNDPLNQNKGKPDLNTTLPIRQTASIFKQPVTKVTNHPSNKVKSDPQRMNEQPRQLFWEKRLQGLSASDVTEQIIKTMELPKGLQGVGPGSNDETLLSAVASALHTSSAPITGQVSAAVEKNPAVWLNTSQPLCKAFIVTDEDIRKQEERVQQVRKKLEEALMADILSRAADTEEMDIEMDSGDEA
Rin1 Abl conf = confirmation of inhibitors of human Rin1-Abl interaction; inhibition, % at 7.35 µM; AID 602124; actives 49% (n = 1,300); shares compounds with Rin1 Abl inh; TR-FRET Rin1-Abl binding, purified proteins
GFP quencher = counter-screen for Rin1-Abl inhibitors: GFP fluorescence quenchers; AID 602125; inhibitors/quenchers counterscreen; shares compounds with Rin1 Abl inh; inhibition, % at 6.75 µM; actives 8.5% (n = 1,300);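 note: ABL1-eGFP fusion protein alone without its partner RIN1-SBP; 0% = protein with vehicle and 100% = wells lacking protein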
GFP quench DR = quenches GFP in dose response, Rin1-Abl counter-screen | AID 602182 | IC50, µM | 230 tested, under 10 active | shares compounds with Rin1 Abl inh | GFP fluorescence interference/quenching counterscreen; call rule not given here;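 note: ABL1-eGFP fusion protein alone without its RIN1 binding partner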
* = called active by the depositor; / = no result shown. Cut-off read from the data, not from the text of the source, unless noted: active = inhibition above about 6.5%; inactive = the rest.

SMILES	Rin1 Abl inh	UHRF1 MBD2 ctr	Arrestin-AP2 inh	B2AR ag	ABHD5 PLIN5 PPI	MBD2 inh	Rin1 Abl conf	GFP quencher	others
CCN(CC)c1ccc2cc(C(=O)NNC(=O)c3ccc(S(=O)(=O)N4CCCCC4)cc3)c(=O)oc2c1	4.7*	1.9	9.3	10.0	1.5	0.0	-1.5	-0.5
O=C(Nc1cccc(-c2nnc(-c3ccco3)o2)c1)c1ccccc1	10.2*	4.1	1.1	-3.0	1.7	-0.8	-1.7	-1.6
C=CCN1[C@H](Cc2ccccc2)COc2cccc(N3CCCC3)c2S1(=O)=O	/	1.6	/	/	/	0.5	/	/
CCCCCc1cc(=O)oc2c(C(CCN3CCCCC3)c3ccc4c(c3)OCO4)c(OC)cc(OC)c12 (stereo not drawn)	1.9	0.1	6.0	20.1	12.9	1.2	/	/
Fc1ccc(C2=Nc3cccc4cccc(c34)N2)cc1	3.3	-1.7	28.6	7.6	-0.9	1.9	/	/
COc1ccccc1NC(=S)OCCN1CCCC12CCC(c1ccccc1)CC2 (stereo not drawn)	/	2.2	/	/	/	7.5	/	/
CCCC[C@H]1C2CC(OC(=O)Nc3cccc(Br)c3)C(C2)[C@H]2CCCCN21 (stereo partly drawn)	/	-0.9	/	/	/	-1.1	/	/
Cc1ccc(S(=O)(=O)/N=C2/NC(=O)/C(=C\c3ccco3)S2)cc1	-2.8	7.4	6.2	-1.1	4.3	-3.8	/	/
CN(C)S(=O)(=O)c1ccc(C(=O)OC2CCOC2=O)cc1 (stereo not drawn)	6.9*	-0.3	5.8	2.7	11.2	0.7	0.6	-2.3
CC1(C)CC(=O)c2cn3c(nc2C1)nc1ccccc13	7.8*	-1.2	4.3	-7.2	-2.2	2.8	10.5*	1.3
CC(NC(=O)c1ccco1)c1nc(-c2ccccc2)no1 (stereo not drawn)	1.5	2.2	-7.9	-7.1	-8.0	1.2	/	/
CCOC(=O)CCCCC(=O)c1[nH]c(=O)[nH]c1Cn1ccnc1	28.1*	4.2	10.2	-2.1	3.6	-0.7	29.5*	-0.5	GFP quench DR=>67.5
Cc1nc(C)n(C)c(=O)c1-c1ccccc1	39.9*	-4.2	40.7	7.2	0.3	-0.2	-1.3	0.2
O=[N+]([O-])c1ccc2nc(CNc3nc(N4CCOCC4)nc4c3ncn4-c3ccsc3)[nH]c2c1	/	-1.3	/	/	/	1.7	/	/
O=C(Nc1ccccc1N1CCN(C(=O)c2ccc(Cl)cc2)CC1)c1cccnc1	17.5*	-4.5	2.8	5.8	-4.0	2.0	22.5*	0.9	GFP quench DR=>67.5
COCCNC(=O)CN(C(=O)Cn1nnc2ccccc21)c1ccccc1C	0.0	2.3	-12.6	-0.1	2.9	2.1	/	/
CN(C(=O)c1ccc(NC(=O)C2CCCN(C(=O)OC(C)(C)C)C2)cc1)C1CC1 (stereo not drawn)	2.3	-1.3	/	-0.1	1.1	6.2	/	/
Cc1nc(C)c(-c2ccccc2)c(=O)[nH]1	-0.8	-1.3	-7.6	5.7	1.4	1.5	/	/
CCCNC(=O)c1noc2c1CCc1ccccc1-2	2.8	-0.7	-13.0	2.2	2.2	-0.7	/	/
COC(=O)Nc1csc2c1NC(=O)CCCC2	42.7*	1.9	32.6	0.8	-4.6	4.0	44.3*	-0.9	GFP quench DR=>67.5
CCOc1ccccc1N(C(=O)c1snc(C(N)=O)c1N)C(C(=O)NCc1ccccc1)c1ccc(O)cc1 (stereo not drawn)	14.6*	-0.9	-2.2	-8.1	2.8	-0.5	26.5*	1.2	GFP quench DR=>67.5
COc1cc(C=c2c3ccccc3n3c2cc(-c2ccccc2)[n+]3C)cc(OC)c1OC	14.3*	7.0	1.9	-9.3	-27.8	-2.1	-4.2	3.1
O=C(Cn1c(=O)c2cccn2c2cccnc21)NCCCN1CCN(c2ccccc2)CC1	/	4.0	/	/	/	1.0	/	/
COc1ccc(Br)cc1CN(C)C(=O)c1ccccc1OCc1c(C)noc1C	9.0*	-1.4	-4.3	11.3	17.1	1.2	-1.5	-1.6
Cc1oc(-c2ccccc2)cc1C(=O)Nc1cccc(/C=C\C(=O)O)c1	-5.1	1.0	-3.2	-4.5	14.8	0.4	/	/
SMILES	Rin1 Abl inh	UHRF1 MBD2 ctr	Arrestin-AP2 inh	B2AR ag	ABHD5 PLIN5 PPI	MBD2 inh	Rin1 Abl conf	GFP quencher	others
CCS(=O)(=O)c1ccc(OC)c(N=Nc2ccc(O)c3ncccc23)c1	3.2	-10.1	1.6	-6.6	2.6	-2.0	/	/
COc1ccc(C)cc1NC(=O)CN(C)C1CCCCC1	15.0*	-0.3	20.5	-2.2	6.7	3.2	-0.8	-1.0
COC(=O)[C@]12C[C@H](CC(=O)NCc3cccc4ccccc34)C(=O)N(Cc3ccco3)C1=C[C@H](C1CCCC1)O[C@@H]2C	/	-1.0	/	/	/	-2.0	/	/
CCC(C)(C)n1nnnc1C(c1cccnc1)N1CCCc2ccccc21 (stereo not drawn)	43.0*	-1.4	-8.9	1.1	0.1	-1.9	47.6*	-0.6	GFP quench DR=>67.5
CCOC(=O)CC1ON(C)C(=O)N1c1ccc(Cl)cc1Cl (stereo not drawn)	7.0*	0.8	8.0	2.0	-1.9	-2.6	0.2	-2.1
CCOC(=O)c1ccc(NC(=O)CSc2nc3cccnc3n2C)cc1	9.9*	3.6	5.2	-7.5	-3.8	3.2	5.9	-0.8
CCOC(=O)CCCCCC(=O)Nc1ccc2c(c1)C(=O)N([C@H](C)CO)C[C@H](C)[C@@H](CN(C)S(C)(=O)=O)OCCCC[C@@H](C)O2	10.3*	-1.2	/	/	-8.1	-4.9	14.5*	-0.8
Cc1ccc(S(=O)(=O)N(C)[C@H]2C[C@H]3c4cc(-c5ccccc5C)ccc4CCN3C[C@H]2[C@H](C)O)cc1	/	0.1	/	/	/	0.7	/	/
CC1CCCN(C(=O)C2CCN(S(=O)(=O)c3ccc4c(c3)CC(C)N4C(=O)C3CC3)CC2)C1 (stereo not drawn)	15.0*	0.5	13.2	-6.5	-1.2	3.2	-0.2	-2.8
O=C(C[n+]1ccc(Cc2ccccc2)cc1)Nc1ccc([N+](=O)[O-])cc1Cl	0.3	0.0	0.1	0.1	6.6	0.9	/	/
N=c1ccn(O)cc1CCc1ccccc1	17.1*	-0.6	-4.8	1.1	1.5	-1.3	21.6*	-0.5	GFP quench DR=>67.4
N#CCC[C@H]1CC[C@]2(CCCN(C(=O)C3CCCCC3)C2)O1	/	-0.3	/	/	/	-4.7	/	/
CCOc1ccc2nc(NC(=O)C3CCN(C(=O)c4ccco4)CC3)sc2c1	8.0*	-1.0	15.5	1.8	-1.0	-2.8	3.4	-3.4
CN(C)c1ccc(O)c2c1CC1CC3[C@@H](N(C)C)C(=O)C(C(N)=O)C(=O)[C@]3(O)C(=O)C1C2=O (stereo partly drawn)	13.4*	10.6	4.0	4.3	-0.7	4.3	7.8*	3.1
